The term half-life denotes how long it takes for the measured level to halve. Read a low half-life as rapid decline. As usually defined, the microsomal CLint is a measure of how fast metabolising enzymes remove a compound, apart from limits set by blood flow. Lower therefore signals greater metabolic stability.

Structures are written as SMILES. Peptide text beside a SMILES is read from it. * marks the point of attachment. Cbz = O=C(OCc1ccccc1)*

Three molecules from article PMC12017310 (Science Advances, 2025) can be followed below.

In one data set the target is CDK12 (Homo sapiens, UniProt Q9NYV4). Nature of the data set: Western blot of CDK12 in PCa cell lines. The settings on record: 22Rv1, MG132 pre-treatment 2 hours, then BSJ-5-63. Type of data set: cell-based. A digest of the protocol: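 Equal protein amounts separated by SDS-PAGE and transferred to PVDF. Primary antibodies in 5% BSA/TBST overnight at 4°C; secondary antibody 1 h at room temperature. Blots shown are representative of three independent experiments.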
On the technique in general: A western blot detects proteins with antibodies after separation by electrophoresis.

The subject of data set [1] is CDK12-KO 22Rv1 xenografts. Nature of the data set: In vivo CDK12-KO 22Rv1 xenograft model. The arrangement: species or system male SCID mice. The settings on record: olaparib 50 mg/kg, p.o., daily. The method, boiled down:
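CDK12-KO (two sgRNAs) and AAVS1-control 22Rv1 cells made by lentiviral spin infection of Cas9-expressing cells (blasticidin 20 μg/ml). Implanted subcutaneously (5 × 10^6 with Matrigel). At ~150 mm3, each line randomised to vehicle p.o. or PARP inhibitor 50 mg/kg p.o. daily for 3 weeks (or until 2 cm tumour length). Tumours excised and weighed.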

In another data set the test system is 22Rv1 xenografts. In words: In vivo 22Rv1 xenograft model. Also on record: species or system male SCID mice. The settings on record: BSJ-5-63 25 mg/kg ip; olaparib 50 mg/kg p.o. A digest of the protocol: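 22Rv1 cells (5 × 10^6 in 50 μl plus 50 μl Matrigel) injected subcutaneously into the right flank; n = 5/group, randomised at ~150 mm3. Volume = length × width² × 0.5. Monotherapy: 50 mg/kg ip daily or 1 day on/2 days off for 12 days; vehicle 5% DMSO/15% Solutol HS-15/80% saline. Sequential arms: test compound 25 mg/kg ip and PARP inhibitor 50 mg/kg p.o. Tumours weighed; H&E and cleaved caspase-3 IHC performed.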

Another data set relates to PCa cells. In words: Colony formation assay. The format is cell-based, human. The settings on record: cell viability and colony formation assays. A digest of the protocol: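 Seeding was 30,000 cells/well for 22Rv1 (six-well plates), with overnight attachment before treatment. Colonies grown 14 days at 37°C, 5% CO2, with weekly medium change. Stained with 0.1% crystal violet and quantified by image analysis. Three independent experiments.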

For a further data set, the system named is DU145 xenografts. In words: In vivo DU145 xenograft model. The settings on record: BSJ-5-63 25 mg/kg ip; olaparib 50 mg/kg p.o. Also on record: species or system male SCID mice. A digest of the protocol:
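DU145 xenografts were set up subcutaneously with Matrigel in the right flank. At ~150 mm3, mice were randomised into four groups (n = 5): vehicle p.o., PARP inhibitor 50 mg/kg p.o., test compound 25 mg/kg ip, or sequential combination. Dosing volume 0.1 ml/10 g. Body weight recorded daily. Study ended after 3–4 weeks or at 2 cm tumour length.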

The test system of the next data set is BID-PC4 PDX. Nature of the data set: In vivo BID-PC4 PDX model. The settings on record: BSJ-5-63 25 mg/kg ip; olaparib 50 mg/kg p.o. The arrangement: species or system male SCID mice. The method, boiled down: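 Tumour bits in 50 μl PBS plus 50 μl Matrigel implanted subcutaneously (right flank) into intact male SCID mice. At ~150 mm3, randomised into four groups (n = 5): vehicle (5% DMSO/15% Solutol HS-15/80% saline) p.o., PARP inhibitor 50 mg/kg p.o., test compound 25 mg/kg ip, or sequential combination. Body weight recorded daily. Run for 3 weeks or until 2 cm tumour length; tumours excised and weighed.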

Data set [2] can be described thus: In vitro mouse liver microsomal stability assay. The format is in vitro ADME. The note with it: liver microsomes. The method, boiled down: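 Mouse liver microsomes (0.5 mg/ml) incubated with 1 μM test compound at 37°C with NADPH cofactor (1 mM).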
On the technique in general: Liver microsomes are vesicles of endoplasmic reticulum, rich in cytochrome P450 enzymes.

Sequence of CDK12 (Q9NYV4 whole entry): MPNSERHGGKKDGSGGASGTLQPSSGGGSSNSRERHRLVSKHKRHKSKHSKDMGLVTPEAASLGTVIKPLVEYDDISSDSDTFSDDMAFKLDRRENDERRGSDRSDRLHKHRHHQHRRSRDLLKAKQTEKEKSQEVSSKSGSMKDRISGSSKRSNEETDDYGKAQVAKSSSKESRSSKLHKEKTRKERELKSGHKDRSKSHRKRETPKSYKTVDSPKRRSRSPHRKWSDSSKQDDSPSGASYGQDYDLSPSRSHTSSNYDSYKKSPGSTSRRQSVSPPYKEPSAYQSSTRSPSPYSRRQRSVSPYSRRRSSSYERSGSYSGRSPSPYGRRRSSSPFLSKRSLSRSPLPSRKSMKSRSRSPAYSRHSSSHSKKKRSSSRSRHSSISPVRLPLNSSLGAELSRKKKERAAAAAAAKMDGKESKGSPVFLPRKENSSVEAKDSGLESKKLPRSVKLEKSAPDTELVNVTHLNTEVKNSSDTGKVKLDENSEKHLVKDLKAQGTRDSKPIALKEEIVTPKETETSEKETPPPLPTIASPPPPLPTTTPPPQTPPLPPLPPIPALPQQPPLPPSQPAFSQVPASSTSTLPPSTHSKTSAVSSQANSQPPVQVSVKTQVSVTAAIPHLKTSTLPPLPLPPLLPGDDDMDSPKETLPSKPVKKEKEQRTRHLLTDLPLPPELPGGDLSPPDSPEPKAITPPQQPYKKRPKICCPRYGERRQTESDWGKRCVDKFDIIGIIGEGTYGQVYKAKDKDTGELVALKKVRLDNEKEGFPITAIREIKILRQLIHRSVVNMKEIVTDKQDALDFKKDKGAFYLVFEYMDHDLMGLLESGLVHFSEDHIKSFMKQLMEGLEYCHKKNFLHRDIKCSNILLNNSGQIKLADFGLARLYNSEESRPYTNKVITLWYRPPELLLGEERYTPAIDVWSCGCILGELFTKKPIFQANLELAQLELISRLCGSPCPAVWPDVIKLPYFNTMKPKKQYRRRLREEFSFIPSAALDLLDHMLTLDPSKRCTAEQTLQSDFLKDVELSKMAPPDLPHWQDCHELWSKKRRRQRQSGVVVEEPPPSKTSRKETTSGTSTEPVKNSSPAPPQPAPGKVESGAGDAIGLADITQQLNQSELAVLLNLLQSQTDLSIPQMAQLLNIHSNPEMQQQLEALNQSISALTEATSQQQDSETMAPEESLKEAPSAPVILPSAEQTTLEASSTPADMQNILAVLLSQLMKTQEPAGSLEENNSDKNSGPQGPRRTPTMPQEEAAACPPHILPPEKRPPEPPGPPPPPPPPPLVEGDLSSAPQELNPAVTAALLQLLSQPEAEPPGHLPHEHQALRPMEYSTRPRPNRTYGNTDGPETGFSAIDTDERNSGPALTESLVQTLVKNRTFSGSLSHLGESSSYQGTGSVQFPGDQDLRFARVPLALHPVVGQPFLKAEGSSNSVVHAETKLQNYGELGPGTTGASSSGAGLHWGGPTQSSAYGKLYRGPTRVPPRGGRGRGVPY
Sequence of CDK12 (O75909 whole entry partner): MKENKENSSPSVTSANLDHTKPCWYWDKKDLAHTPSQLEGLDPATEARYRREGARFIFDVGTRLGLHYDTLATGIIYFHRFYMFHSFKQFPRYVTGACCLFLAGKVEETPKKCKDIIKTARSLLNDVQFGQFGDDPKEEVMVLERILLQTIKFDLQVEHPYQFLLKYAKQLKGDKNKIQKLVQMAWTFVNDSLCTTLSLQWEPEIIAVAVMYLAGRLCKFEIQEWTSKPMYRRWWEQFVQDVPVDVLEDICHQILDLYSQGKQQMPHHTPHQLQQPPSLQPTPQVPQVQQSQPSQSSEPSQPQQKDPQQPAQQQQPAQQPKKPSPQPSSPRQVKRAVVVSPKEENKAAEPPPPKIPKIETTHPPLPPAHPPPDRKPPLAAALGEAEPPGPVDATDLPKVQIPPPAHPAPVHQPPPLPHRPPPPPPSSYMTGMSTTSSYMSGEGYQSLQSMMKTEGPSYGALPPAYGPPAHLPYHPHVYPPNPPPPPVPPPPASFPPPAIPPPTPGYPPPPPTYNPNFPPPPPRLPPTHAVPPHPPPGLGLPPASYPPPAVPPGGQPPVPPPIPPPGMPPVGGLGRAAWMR

Consider `CC(C)C[C@@H](C=O)NC(=O)[C@H](CC(C)C)NC(=O)[C@H](CC(C)C)NC(=O)OCc1ccccc1` [MG132] (Cbz-Leu-Leu-Leu-aldehyde), for which, on CDK12, the “BSJ-5-63–induced degradation of CDK12/7/9 after pretreatment with the proteasome inhibitor” value was “rescued”.
As for `O=C(c1cc(Cc2n[nH]c(=O)c3ccccc23)ccc1F)N1CCN(C(=O)C2CC2)CC1` [Olaparib], the “tumor growth of CDK12-KO 22Rv1 xenografts” value in data set [1] (3 weeks) is given as “marked sensitivity”. Also, the “tumor weight of CDK12-KO 22Rv1 xenografts” value in data set [1] (day 21) is “reduction in tumor weight”. In the data set on 22Rv1 xenografts, the “22Rv1 tumor growth, monotherapy” value is “partial inhibition” and the “number of apoptotic cells in 22Rv1 tumors, monotherapy” value is on record as “notably increased”. Also, the “sensitivity of CDK12-KO 22Rv1 cells compared with AAVS1 control” value in the data set on PCa cells is on record as “significantly enhanced sensitivity”. Besides, the “DU145 tumor growth, monotherapy” value with DU145 xenografts is reported as “only partial inhibition of tumor growth”. Besides, in the data set on BID-PC4 PDX, the “BID-PC4 PDX tumor growth, monotherapy” value is “insensitive”.
`CCN(CC)CCNC(=O)c1c(C)[nH]c(/C=C2\C(=O)Nc3ccc(F)cc32)c1C` [Sunitinib]: in data set [2], the half-life at 1 μM is 10 min and the microsomal CLint at 1 μM was 69 µL/min/mg.
